Measured values reported in ChEMBL document CHEMBL1914395, “Design, synthesis, and biological evaluation of callophycin A and analogues as potential chemopreventive and anticancer agents” (Bioorg Med Chem, 2011).
pIC50: −log10 of the molar value.

How the values were obtained:
[1] = biological target: NAD(P)H dehydrogenase [quinone] 1 (Mus musculus) (UniProt Q64669); experiment: Induction of quinone reductase 1 activity in mouse Hepa-1c1c7 cells at 50 uM by MTT assay relative to untreated control; assay type: cell-based
In short: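 Hepa 1c1c7 murine hepatoma cells treated with compound at 50 μM. QR1 measured by NADPH-dependent, menadiol-mediated reduction of MTT to formazan. Protein measured by crystal violet staining of identical plates. Specific activity is nmol formazan per mg protein per min. Induction ratio is treated versus DMSO-treated control.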

[2] = biological target: NAD(P)H dehydrogenase [quinone] 1 (Mus musculus) (UniProt Q64669); experiment: Induction of quinone reductase 1 activity in mouse Hepa-1c1c7 cells assessed as cell survival at 50 uM by MTT assay relative to control; assay type: cell-based
[3] = biological target: T1, Aromatase (Homo sapiens, UniProt P11511); experiment: Inhibition of aromatase at 50 uM after 10 mins preincubation by plate reader relative to control
T1 sequence (P11511 whole entry): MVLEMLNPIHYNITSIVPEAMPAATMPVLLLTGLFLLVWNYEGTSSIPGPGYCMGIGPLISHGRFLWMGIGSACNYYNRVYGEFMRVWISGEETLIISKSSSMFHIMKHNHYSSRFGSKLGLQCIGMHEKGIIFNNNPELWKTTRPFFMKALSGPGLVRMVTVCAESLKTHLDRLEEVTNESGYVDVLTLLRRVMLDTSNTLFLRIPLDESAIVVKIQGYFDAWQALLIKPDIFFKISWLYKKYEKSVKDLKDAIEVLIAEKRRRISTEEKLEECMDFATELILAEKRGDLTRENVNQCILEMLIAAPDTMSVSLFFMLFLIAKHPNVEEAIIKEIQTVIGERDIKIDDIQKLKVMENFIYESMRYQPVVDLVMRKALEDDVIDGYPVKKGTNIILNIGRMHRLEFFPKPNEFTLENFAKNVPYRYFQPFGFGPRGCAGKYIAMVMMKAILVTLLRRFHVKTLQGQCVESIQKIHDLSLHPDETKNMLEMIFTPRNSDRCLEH
In short: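 CYP19 enzyme. Compound pre-incubated 10 min with an NADPH-regenerating system (NADP+, glucose 6-phosphate, G6PDH, MgCl2, albumin) in 50 mM potassium phosphate pH 7.4. Enzyme and 0.4 μM dibenzylfluorescein substrate then added, 30 min at 37 °C. Quenched with 2 N NaOH and incubated a further 2 h at 37 °C. Fluorescence read at ex 485/em 530 nm. Compound tested at 50 μM.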

[4] = biological target: T2, Nitric oxide synthase, inducible (Mus musculus, UniProt P29477); experiment: Inhibition of iNOS-mediated nitric oxide production in LPS-stimulated mouse RAW 264.7 cells pretreated 15 mins before LPS challenge measured after 20 hrs relative to control; assay type: cell-based
T2 sequence (P29477 whole entry): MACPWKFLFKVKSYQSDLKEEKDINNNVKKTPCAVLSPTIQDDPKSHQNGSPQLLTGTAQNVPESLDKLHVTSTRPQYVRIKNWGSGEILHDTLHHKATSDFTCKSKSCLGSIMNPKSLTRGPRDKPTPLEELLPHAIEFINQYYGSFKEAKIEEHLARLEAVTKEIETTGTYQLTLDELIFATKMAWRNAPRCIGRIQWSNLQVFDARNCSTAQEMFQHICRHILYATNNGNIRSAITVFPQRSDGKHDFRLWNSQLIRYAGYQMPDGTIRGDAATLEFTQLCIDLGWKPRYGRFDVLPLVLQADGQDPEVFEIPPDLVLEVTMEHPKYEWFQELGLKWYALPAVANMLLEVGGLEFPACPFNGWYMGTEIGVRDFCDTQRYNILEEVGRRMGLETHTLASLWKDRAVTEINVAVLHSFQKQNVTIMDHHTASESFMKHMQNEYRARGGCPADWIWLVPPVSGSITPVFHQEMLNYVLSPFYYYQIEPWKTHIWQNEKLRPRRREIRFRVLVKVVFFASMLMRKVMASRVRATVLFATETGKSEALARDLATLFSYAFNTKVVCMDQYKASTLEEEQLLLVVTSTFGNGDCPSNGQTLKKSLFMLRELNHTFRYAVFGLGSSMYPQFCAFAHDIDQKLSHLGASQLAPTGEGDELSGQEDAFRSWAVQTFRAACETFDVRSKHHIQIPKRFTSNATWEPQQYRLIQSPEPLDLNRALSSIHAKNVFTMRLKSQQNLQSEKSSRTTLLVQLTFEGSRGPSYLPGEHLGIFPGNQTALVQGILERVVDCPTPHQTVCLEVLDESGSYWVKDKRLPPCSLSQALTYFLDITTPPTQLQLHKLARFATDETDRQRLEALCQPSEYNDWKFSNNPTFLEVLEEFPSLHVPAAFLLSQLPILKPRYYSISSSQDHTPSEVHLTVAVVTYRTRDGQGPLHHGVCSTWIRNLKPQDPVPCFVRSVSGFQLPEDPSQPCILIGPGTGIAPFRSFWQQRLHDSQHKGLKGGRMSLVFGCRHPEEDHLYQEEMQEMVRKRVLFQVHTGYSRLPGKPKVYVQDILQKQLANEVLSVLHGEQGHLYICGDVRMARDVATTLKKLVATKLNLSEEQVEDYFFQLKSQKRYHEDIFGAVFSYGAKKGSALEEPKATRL
In short: (§1)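 RAW 264.7 cells cultured 24 h at 37°C, then given serially diluted compounds for 15 min before LPS (1 μg/mL) for 20 h. Nitrite in the medium measured with Griess reagent at 540 nm against a sodium nitrite standard curve. Cytotoxicity checked by SRB under the same conditions.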

[5] = biological target: T3, Nitric oxide synthase, inducible (Mus musculus) (UniProt P29477); experiment: Inhibition of iNOS-mediated nitric oxide production in LPS-stimulated mouse RAW 264.7 cells at 50 uM pretreated 15 mins before LPS challenge measured after 20 hrs relative to control; assay type: cell-based; in short: as §1
T3 sequence (whole entry): T2 sequence (P29477 whole entry)

[6] = test system: MCF7; experiment: Antiproliferative activity against human MCF7 cells assessed as survival at 50 uM after 72 hrs by SRB assay relative to control; assay type: functional; settings: MCF7, 72 h, read-out: Survival
In short: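 MCF7 cells (1 × 10^4 per well) were plated onto compound and kept at 37°C, 5% CO2 for 72 h. Cells were fixed in 10% TCA for 30 min and stained with 0.4% SRB in 1% acetic acid for 30 min. Bound dye was dissolved in 10 mM Tris (pH 10.0) and read at 515 nm. Survival is given as % of DMSO-treated controls, screened at 50 μM.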

[7] = test system: HEK293; experiment: Inhibition of TNF-alpha-induced NFkappaB activation in human HEK293 cells assessed as cell survival at 50 uM after 6 hrs by luciferase assay relative to control; assay type: cell-based
[8] = biological target: T3, Nitric oxide synthase, inducible (Mus musculus); experiment: Inhibition of iNOS-mediated nitric oxide production in LPS-stimulated mouse RAW 264.7 cells assessed as cell survival at 50 uM pretreated 15 mins before LPS challenge measured after 20 hrs relative to control; assay type: cell-based
In short: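 RAW 264.7 cells were incubated at 37°C, 5% CO2 for 24 h. They were then exposed to compound for 15 min before LPS (1 μg/mL) was added for 20 h. Cytotoxicity was measured by SRB staining under the same conditions. Survival is expressed as % relative to vehicle-treated controls at 50 μM.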

[9] = test system: HEK293; experiment: Inhibition of TNF-alpha-induced NFkappaB activation in human HEK293 cells at 50 uM after 6 hrs by luciferase assay relative to control; assay type: cell-based
In short: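 Cells incubated 6 h with TNFα plus test compound, then luciferase activity measured. Results expressed as percent of TNFα-treated control. Screening concentration 50 μM.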

Chain of NAD(P)H dehydrogenase [quinone] 1 (Mus musculus) (Q64669 whole entry): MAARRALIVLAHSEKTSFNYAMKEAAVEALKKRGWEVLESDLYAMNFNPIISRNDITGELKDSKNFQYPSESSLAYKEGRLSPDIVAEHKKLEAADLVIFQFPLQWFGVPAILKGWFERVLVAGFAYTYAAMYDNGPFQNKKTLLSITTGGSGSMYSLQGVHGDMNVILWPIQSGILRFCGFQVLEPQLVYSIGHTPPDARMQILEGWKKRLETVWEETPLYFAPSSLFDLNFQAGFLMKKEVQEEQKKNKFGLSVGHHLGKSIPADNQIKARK

Row | Compound | Ratio [1] | Survival [2] | inhibition at 50 µM [3] | pIC50 [4] | inhibition [5] | viability at 50 µM [6] | Survival [7] | Survival [8] | inhibition [9]
1 | COC(=O)[C@@H]1Cc2c([nH]c3ccccc23)CN1S(=O)(=O)c1ccc(Br)cc1 | 0.2 | 36.4% | 36.7% | 4.64 | 70.6% | -2.1% | 186% | 89.2% | 32.8%
2 | O=C(O)[C@H]1Cc2c([nH]c3ccccc23)CN1Cc1ccc(O)cc1 | 1.5 | 91.2% | 38.4% | – | 27.8% | 71.1% | 133% | 94.7% | 54.6%
3 | COC(=O)[C@@H]1Cc2c([nH]c3ccccc23)CN1S(C)(=O)=O | 1.6 | 85.8% | 30.5% | – | 10.6% | 72.5% | 153% | 91.9% | 38.6%
4 | O=C(O)[C@H]1Cc2c([nH]c3ccccc23)CN1S(=O)(=O)c1ccc(Br)cc1 | 1.3 | 88.3% | 32.3% | 4.34 | 56.2% | 91.2% | 252% | 103% | 50.9%
5 | O=C(O)[C@H]1Cc2c([nH]c3ccccc23)CN1CC1CC1 | 1.8 | 102% | 31.5% | – | – | 113% | 169% | 130% | 48.4%
6 | Cc1ccc(S(=O)(=O)N2Cc3[nH]c4ccccc4c3C[C@@H]2C(=O)O)cc1 | 1.2 | 93.8% | 23% | – | 2.9% | 99.8% | 195% | 102% | 26%
7 | C#CCN1Cc2[nH]c3ccccc3c2C[C@@H]1C(=O)O | 1.6 | 94.6% | 23.5% | – | 16.4% | 107% | 72.7% | 87.9% | -7.7%
8 | COC(=O)[C@H]1Cc2c([nH]c3ccccc23)CN1CC1CC1 | 1.8 | 81.8% | 37.9% | – | 5.6% | 102% | 254% | 124% | 29.9%
9 | COC(=O)[C@H]1Cc2c([nH]c3ccccc23)CN1Cc1ccc(O)cc1 | 1.8 | 98.6% | 38.7% | 4.43 | 63.7% | 100% | 122% | 87.3% | 33.5%
10 | C=CCOC(=O)N1Cc2[nH]c3ccccc3c2C[C@@H]1C(=O)O | 1.9 | 93.8% | 32.9% | – | -4% | 102% | 204% | 134% | 49.4%
11 | O=C(O)[C@H]1Cc2c([nH]c3ccccc23)CN1 | 0.8 | 90.7% | 34.9% | – | 3.5% | – | 95.4% | 95.9% | –
12 | O=C(O)[C@H]1Cc2c([nH]c3ccccc23)CN1Cc1ccccc1 | 1.8 | 108% | 19.2% | – | 9.9% | – | 89.5% | 109% | 41.8%
13 | Cc1ccc(S(=O)(=O)N2Cc3[nH]c4ccccc4c3C[C@H]2C(=O)O)cc1 | 1.4 | 88.8% | 16.9% | – | 7% | 96.5% | 272% | 85.5% | 42.5%
14 | O=C(O)[C@@H]1Cc2c([nH]c3ccccc23)CN1 [CYCLOMETHYLTRYPTOPHAN] | 1.1 | 99.2% | 20.7% | – | 2% | – | 103% | 100% | 4.6%
15 | CS(=O)(=O)N1Cc2[nH]c3ccccc3c2C[C@@H]1C(=O)O | 1.9 | 80.6% | 30.7% | – | 5% | 88.7% | 178% | 93.1% | -2.3%
16 | COC(=O)[C@@H]1Cc2c([nH]c3ccccc23)CN1Cc1ccc(OCc2ccccc2)cc1 | 1.8 | 72.8% | 28% | 4.41 | 58% | – | 99.7% | 93.9% | 24.7%
17 | C#CCN1Cc2[nH]c3ccccc3c2C[C@H]1C(=O)OC | 1.7 | 89.6% | 24.4% | – | 22.3% | 81.1% | 117% | 84.4% | 21.1%
18 | CS(=O)(=O)N1Cc2[nH]c3ccccc3c2C[C@H]1C(=O)O | 1.1 | 96.7% | 26.5% | – | 6.4% | – | 256% | 94.2% | 51.1%
19 | COC(=O)[C@H]1Cc2c([nH]c3ccccc23)CN1S(=O)(=O)c1ccc(C)cc1 | 1.3 | 85.8% | 28.2% | – | 7.4% | – | 114% | 91.4% | 25.2%
